Results on 20 compounds are retold here after ChEMBL document CHEMBL3044677, “Metabolism and metabolites of dithiocarbamates in the plant pathogenic fungus Leptosphaeria maculans” (J Agric Food Chem, 2012).

Data set [1] relates to Plenodomus lingam. As to the kind of experiment: Antifungal activity against Leptosphaeria maculans isolate BJ-125/UAMH-9410 assessed as mycelial growth inhibition at 0.5 mM incubated under constant light for 5 days by mycelial radial growth bioassay. The format is functional. The note with it: isolate BJ-125/UAMH-9410, 120 h, read-out: GI. Summed up: (§1)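 Mycelial radial growth assay. L. maculans (BJ125 or UAMH-9410) was grown on V8 agar. A 4 mm plug cut from 7-day-old V8 plates was placed upside down at the centre of PDA wells (33 mm) containing compound dissolved in CH3CN. Controls held 1% CH3CN in PDA. Plates were incubated under constant light for 5 days. Mycelial diameter was measured, and % inhibition = 100 − [(amended/control diameter) × 100]. Triplicate, at least twice; mean ± SD.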

In data set [2] the test system is Plenodomus lingam. As to the kind of experiment: Antifungal activity against Leptosphaeria maculans isolate BJ-125/UAMH-9410 assessed as mycelial growth inhibition at 0.1 mM incubated under constant light for 5 days by mycelial radial growth bioassay. The format is functional. Conditions: for inhibition of growth at 100 µM: isolate BJ-125/UAMH-9410, 120 h, read-out: GI. In short, it runs like this:
as §1

The test system of data set [3] is Plenodomus lingam. As to the kind of experiment: Antifungal activity against Leptosphaeria maculans isolate BJ-125/UAMH-9410 assessed as mycelial growth inhibition at 0.2 mM incubated under constant light for 5 days by mycelial radial growth bioassay. The note with it: isolate BJ-125/UAMH-9410, 120 h, read-out: GI. It counts as functional. Summed up: as §1
A short description of data set [4]: Drug metabolism in Leptosphaeria maculans isolate BJ-125 assessed as drug recovery at 0.10 mM after 24 hr by HPLC analysis. It counts as ADME, organism-based. The note with it: plenodomus lingam, Leptosphaeria maculans isolate BJ-125 (fungus); read-out: Drug recovery. Summed up: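 Minimal medium (50 mL) was inoculated with isolate BJ-125 spores (106/mL) and shaken at 120 rpm, 23 °C, under constant light. After 2 days, compound in CH3CN was added (final 0.10 mM), also to noninoculated medium as a stability control. Broth samples taken up to 72 h were extracted with EtOAc and quantified by HPLC-DAD against calibration curves; basified broth was extracted with CHCl3/MeOH for amines. At least three independent experiments ± SD.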

Active and inactive are the calls of the source. No cut-off for these calls is given here.

`COn1c(CN)cc2ccccc21`: the inhibition of growth at 500 µM in data set [1] was found to be 19%. For the same compound, the “growth inhibition (GI)” value in data set [2] was “inactive”. Besides, the inhibition of growth at 200 µM in data set [3] was determined as 8%.

Regarding `COn1c(CNC(C)=O)cc2ccccc21`, in data set [1], the inhibition of growth at 500 µM is 15%. Further, in data set [2], the inhibition of growth at 100 µM turned out to be 4%. Further, the inhibition of growth at 200 µM in data set [3] was 11%.

With `CC(=O)NCc1ccc(-c2ccccc2)cc1`, the inhibition of growth at 500 µM in data set [1] was 30%. Also, in data set [2], the inhibition of growth at 100 µM is 9%. For the same compound, the inhibition of growth at 200 µM in data set [3] turned out to be 17%.

Turning to `NCCCc1c[nH]c2ccccc12`, the inhibition of growth at 500 µM in data set [1] was determined as 27%. Also, the “growth inhibition (GI)” value in data set [2] was “inactive”. For the same compound, the inhibition of growth at 200 µM in data set [3] was determined as 14%.

Take `CC(=O)NCCCc1c[nH]c2ccccc12`: in data set [1], the inhibition of growth at 500 µM was 24%. For the same compound, in data set [2], the inhibition of growth at 100 µM came out at 10%. Further, in data set [3], the inhibition of growth at 200 µM was found to be 13%.

With `OCCCc1c[nH]c2ccccc12`, the inhibition of growth at 500 µM in data set [1] amounted to 18%. Moreover, the inhibition of growth at 100 µM in data set [2] worked out at 7%. Also, in data set [3], the inhibition of growth at 200 µM was determined as 14%.

In the case of `CSC(=S)NCc1ccc(-c2ccccc2)cc1`, in data set [1], the inhibition of growth at 500 µM was determined as 46%. The remaining at 24 h, 100 µM in data set [4] was less than 5%. In addition, in data set [2], the inhibition of growth at 100 µM is 14%. In addition, the inhibition of growth at 200 µM in data set [3] was determined as 32%.

In the case of `CSC(=S)OCCCc1c[nH]c2ccccc12`, in data set [1], the inhibition of growth at 500 µM came out at 31%. In addition, the inhibition of growth at 100 µM in data set [2] amounted to 5%. The inhibition of growth at 200 µM in data set [3] was 18%.

For the compound `CC(=O)NCc1cc2ccccc2[nH]1`, the inhibition of growth at 500 µM in data set [1] turned out to be 33%. Besides, the inhibition of growth at 100 µM in data set [2] came out at 7%. The inhibition of growth at 200 µM in data set [3] was determined as 18%.

As for `CS/C(S)=N/CCCc1c[nH]c2ccccc12`, the inhibition of growth at 500 µM in data set [1] worked out at 67%. In addition, the remaining at 24 h, 100 µM in data set [4] stood at 37%. In data set [2], the inhibition of growth at 100 µM was 21%. Further, the inhibition of growth at 200 µM in data set [3] worked out at 46%.

For `COn1c(CNC(=S)SC)cc2ccccc21` [1-METHOXYISOBRASSININ], the inhibition of growth at 500 µM in data set [1] is 34%. In data set [4], the remaining at 24 h, 100 µM was found to be 47%. Moreover, in data set [2], the inhibition of growth at 100 µM is 7%. Besides, the inhibition of growth at 200 µM in data set [3] stood at 15%.

Take `NCc1cc2ccccc2[nH]1` [2-INDOLYLMETHANAMINE]: the inhibition of growth at 500 µM in data set [1] was 33%. Besides, the “growth inhibition (GI)” value in data set [2] was “inactive”. Also, the inhibition of growth at 200 µM in data set [3] turned out to be 19%.

For `c1ccc2[nH]cnc2c1` [BENZIMIDAZOLE], the inhibition of growth at 500 µM in data set [1] was determined as 35%. Also, in data set [2], the inhibition of growth at 100 µM was 11%. In addition, the inhibition of growth at 200 µM in data set [3] turned out to be 20%.

As for `CSC(=S)NCc1c[nH]c2ccccc12` [BRASSININ], the inhibition of growth at 500 µM in data set [1] turned out to be 55%. The remaining at 24 h, 100 µM in data set [4] is less than 5%. For the same compound, the inhibition of growth at 100 µM in data set [2] is 10%. In addition, the inhibition of growth at 200 µM in data set [3] is 21%.

As to `CSC(=S)NCc1cc2ccccc2[nH]1` [ISOBRASSININ], the inhibition of growth at 500 µM in data set [1] came to 43%. For the same compound, in data set [4], the remaining at 24 h, 100 µM was less than 5%. Besides, in data set [2], the inhibition of growth at 100 µM was 13%. Also, in data set [3], the inhibition of growth at 200 µM came out at 22%.

For the compound `CSC(=S)NCCc1c[nH]c2ccccc12` [METHYL TRYPTAMINEDITHIOCARBAMATE], the inhibition of growth at 500 µM in data set [1] was 100%. For the same compound, in data set [4], the remaining at 24 h, 100 µM was found to be 55%. Moreover, the inhibition of growth at 100 µM in data set [2] stood at 43%. Besides, in data set [3], the inhibition of growth at 200 µM came to 71%.

Consider `CSC(=S)OCCc1c[nH]c2ccccc12` [METHYL TRYPTOPHOLDITHIOCARBAMATE], for which the inhibition of growth at 500 µM in data set [1] was 32%. Also, the remaining at 24 h, 100 µM in data set [4] is 15%. Besides, the inhibition of growth at 100 µM in data set [2] came to 7%. In addition, in data set [3], the inhibition of growth at 200 µM stood at 15%.

For the compound `CC(=O)NCCc1c[nH]c2ccccc12` [NB-ACETYLTRYPTAMINE], the inhibition of growth at 500 µM in data set [1] is 15%. For the same compound, in data set [2], the “growth inhibition (GI)” value is “inactive”. Besides, the inhibition of growth at 200 µM in data set [3] was 7%.

Regarding `NCCc1c[nH]c2ccccc12` [TRYPTAMINE], in data set [1], the inhibition of growth at 500 µM was 28%. Also, in data set [2], the inhibition of growth at 100 µM is 12%. In data set [3], the inhibition of growth at 200 µM was 15%.

As to `OCCc1c[nH]c2ccccc12` [TRYPTOPHOL], in data set [1], the inhibition of growth at 500 µM was determined as 29%. Further, the “growth inhibition (GI)” value in data set [2] is “inactive”. Further, the inhibition of growth at 200 µM in data set [3] turned out to be 16%.
